Source: ChEMBL document CHEMBL2176877, “Inhibition of NF-κB-dependent cytokine and inducible nitric oxide synthesis by the macrocyclic ellagitannin oenothein B in TLR-stimulated RAW 264.7 macrophages” (J Nat Prod, 2012)
Active and inactive are the calls of the source. No cut-off for these calls is given here.

Tests used:
[1] = target: T1, Nitric oxide synthase, inducible (Mus musculus) (UniProt P29477); experiment: Inhibition of iNOS in mouse RAW264.7 cells at 50 ug/ml; type: cell-based
T1 sequence (whole entry): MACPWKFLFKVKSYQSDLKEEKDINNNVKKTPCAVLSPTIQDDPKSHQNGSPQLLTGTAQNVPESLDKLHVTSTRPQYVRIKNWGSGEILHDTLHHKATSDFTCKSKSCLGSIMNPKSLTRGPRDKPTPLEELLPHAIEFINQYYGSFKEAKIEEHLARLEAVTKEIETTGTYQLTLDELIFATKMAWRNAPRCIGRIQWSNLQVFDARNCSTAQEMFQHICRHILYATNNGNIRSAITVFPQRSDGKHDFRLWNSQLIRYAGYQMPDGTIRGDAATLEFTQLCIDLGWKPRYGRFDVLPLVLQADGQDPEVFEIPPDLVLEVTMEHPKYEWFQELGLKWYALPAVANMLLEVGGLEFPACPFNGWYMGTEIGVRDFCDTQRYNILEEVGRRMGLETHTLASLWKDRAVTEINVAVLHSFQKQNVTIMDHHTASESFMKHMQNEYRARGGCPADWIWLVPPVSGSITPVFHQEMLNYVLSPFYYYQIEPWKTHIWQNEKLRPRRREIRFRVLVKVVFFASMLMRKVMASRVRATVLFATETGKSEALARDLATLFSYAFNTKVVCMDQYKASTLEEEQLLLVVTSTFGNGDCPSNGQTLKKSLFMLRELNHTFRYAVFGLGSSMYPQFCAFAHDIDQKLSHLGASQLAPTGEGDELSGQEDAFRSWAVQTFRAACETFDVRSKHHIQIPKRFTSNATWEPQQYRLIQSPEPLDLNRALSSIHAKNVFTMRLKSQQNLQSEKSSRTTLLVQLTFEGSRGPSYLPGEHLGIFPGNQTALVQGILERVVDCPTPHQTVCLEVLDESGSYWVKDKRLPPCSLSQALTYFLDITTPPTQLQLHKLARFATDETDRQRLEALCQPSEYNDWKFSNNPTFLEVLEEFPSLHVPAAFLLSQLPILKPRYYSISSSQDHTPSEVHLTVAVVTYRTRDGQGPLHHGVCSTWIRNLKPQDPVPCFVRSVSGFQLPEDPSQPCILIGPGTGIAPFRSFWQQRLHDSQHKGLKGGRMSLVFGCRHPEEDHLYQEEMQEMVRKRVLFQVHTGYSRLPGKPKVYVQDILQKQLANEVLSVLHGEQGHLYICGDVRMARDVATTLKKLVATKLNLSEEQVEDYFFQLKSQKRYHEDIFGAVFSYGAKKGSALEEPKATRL

RAW264.7 [2] = experiment: Inhibition of LPS-induced NO production in mouse RAW264.7 cells assessed as reduction in nitrite level within 24 hrs by Griess reagent method; type: functional, cell-based; details: for IC50: RAW264.7, 24 h
[3] = target: T1, Nitric oxide synthase, inducible (Mus musculus); details: RAW264.7, 300 uM
RAW264.7 [4] = experiment: Reduction of IL-6 mRNA expression in LPS-stimulated mouse RAW264.7 cells by RT-PCR analysis; type: functional, cell-based
Method in brief: (§1)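 IL-1beta, IL-6 and TNF-alpha mRNA from RAW 264.7 cells quantified by real-time RT-PCR using intron- or exon−exon boundary spanning primers. Results given as mean normalized expression; IL-6 and TNF-alpha levels normalized to 1000 copies of beta-actin.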

RAW264.7 [5] = experiment: Reduction of IL-1beta mRNA expression in LPS-stimulated mouse RAW264.7 cells by RT-PCR analysis; type: functional, cell-based; method in brief: as §1
RAW264.7 [6] = experiment: Cytotoxicity against LPS-stimulated mouse RAW264.7 cells assessed as decrease in total mRNA transcription after 24 hrs by RT-PCR analysis; type: cell-based; details: raw264.7, 24 h
Method in brief: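 LPS-stimulated RAW 264.7 macrophages co-incubated with test compound at 20−60 μg/mL for 24 h. iNOS mRNA (775 bp) and beta-actin mRNA (513 bp) analysed by semiquantitative competitive RT-PCR, with actin mRNA used to judge any generalized fall in transcription. One representative of three experiments.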

RAW264.7 [7] = experiment: Reduction of iNOS mRNA expression in LPS-stimulated mouse RAW264.7 cells after 24 hrs by RT-PCR analysis; type: functional, cell-based
Method in brief: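 LPS-stimulated macrophages given compound at 20−60 μg/mL for 24 h. iNOS mRNA (775 bp) measured by semiquantitative competitive RT-PCR against beta-actin mRNA (513 bp). One representative of three experiments.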

RAW264.7 [8] = experiment: Reduction of iNOS expression in LPS-stimulated mouse RAW264.7 cells after 24 hrs by Western blot analysis; type: functional, cell-based
Method in brief: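 Cells treated with LPS and compound at 10−60 μg/mL for 24 h. Lysates immunoblotted with rabbit polyclonal anti-iNOS, detecting a 130 kD band matched to purified iNOS. Beta-actin (43 kD) used as loading control.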

RAW264.7 [9] = experiment: Inhibition of LPS-induced NO production in mouse RAW264.7 cells assessed as reduction in nitrite level after 48 hrs by Griess reagent method in presence of TLR2 agonist pam2CSK4; type: functional, cell-based
Method in brief: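 Cells stimulated through TLR2 with Pam2CSK4 (500 ng/mL) and incubated with compound at 30−60 μg/mL for 48 h. Nitrite read-out by Griess reaction.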

RAW264.7 [10] = experiment: Inhibition of LPS-induced NO production in mouse RAW264.7 cells assessed as reduction in nitrite level after 24 hrs by Griess reagent method in presence of IFN-gamma; type: functional, cell-based
Method in brief: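 Stimulation of the JAK-STAT pathway in RAW 264.7 cells with interferon-gamma at 100 U/mL in the presence of compound. Inducible NO synthesis measured as medium nitrite by Griess reaction.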

RAW264.7 [11] = experiment: Inhibition of LPS-induced NO production in mouse RAW264.7 cells assessed as reduction in nitrite level after 24 hrs by Griess reagent method in presence of TLR2 agonist pam2CSK4; type: functional, cell-based
RAW264.7 [12] = experiment: Inhibition of LPS-induced NO production in mouse RAW264.7 cells assessed as reduction in nitrite level after 24 hrs by Griess reagent method in presence of TLR4 agonist Kdo2; type: functional, cell-based
Method in brief: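 TLR4 activation of RAW 264.7 cells with Kdo2-lipid A at 500 ng/mL, together with compound at 30−60 μg/mL for 24 h. Nitrite in the culture medium determined by Griess reaction.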

RAW264.7 [13] = experiment: Cytotoxicity against mouse RAW264.7 cells assessed as reduction in mitochondrial respiration by MTT assay; type: cell-based
Method in brief: (§2)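 RAW 264.7 cells exposed to compound at 20−60 μg/mL over the course of the experimental procedures. Viability checked by trypan blue exclusion (membrane integrity) and by MTT test (cellular metabolism/mitochondrial respiration).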

RAW264.7 [14] = experiment: Cytotoxicity against mouse RAW264.7 cells assessed as reduction in cellular metabolism by MTT assay; type: ADME, cell-based; method in brief: as §2
RAW264.7 [15] = experiment: Cytotoxicity against mouse RAW264.7 cells assessed as reduction in membrane integrity by MTT assay; type: cell-based; details: in the assay text read “trypan blue exclusion assay” for “MTT assay”; method in brief: as §2
[16] = target: T1, Nitric oxide synthase, inducible (Mus musculus); experiment: Inhibition of iNOS in mouse RAW264.7 cells at 60 ug/ml; type: cell-based
Method in brief: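 Cytosolic iNOS enzymatic activity assayed with compound at 60 μg/mL final concentration, compared with incubations lacking compound. L-NAME (300 μM) and W1400 (50 μg/mL) served as reference inhibitors.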

RAW264.7 [17] = experiment: Inhibition of LPS-induced NO production in mouse RAW264.7 cells assessed as reduction in nitrite level at 60 ug/ml after 24 hrs by Griess reagent method; type: functional; details: RAW264.7, 24 h
RAW264.7 [18] = experiment: Inhibition of LPS-induced NO production in mouse RAW264.7 cells assessed as reduction in nitrite level at 30 ug/ml after 24 hrs by Griess reagent method; type: functional; details: RAW264.7, 24 h
RAW264.7 [19] = experiment: Inhibition of LPS-induced NO production in mouse RAW264.7 cells assessed as reduction in nitrite level at 20 ug/ml after 24 hrs by Griess reagent method; type: functional; details: RAW264.7, 24 h
[20] = target: Transcription factor p65 (Mus musculus) (UniProt Q04207); experiment: Inhibition of NFkappa-B p65 subunit nuclear translocation in LPS-stimulated mouse RAW264.7 cells preincubated for 30mins before LPS treatment by Western blot analysis; type: cell-based
Method in brief: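 Macrophages pre-incubated with compound at 20−60 μg/mL for 30 min, then stimulated with LPS for 20 min. Nuclear extracts immunoblotted against NF-κB p65, detected as a 65 kD band.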

[21] = target: T2, Nuclear factor NF-kappa-B p105 subunit (Mus musculus) (UniProt P25799); experiment: Inhibition of binding of NFkappa-B p50 subunit to biotinylated consensus sequence in nuclear extract of LPS-stimulated mouse RAW264.7 cells after 1 hr by; type: cell-based
T2 sequence (whole entry): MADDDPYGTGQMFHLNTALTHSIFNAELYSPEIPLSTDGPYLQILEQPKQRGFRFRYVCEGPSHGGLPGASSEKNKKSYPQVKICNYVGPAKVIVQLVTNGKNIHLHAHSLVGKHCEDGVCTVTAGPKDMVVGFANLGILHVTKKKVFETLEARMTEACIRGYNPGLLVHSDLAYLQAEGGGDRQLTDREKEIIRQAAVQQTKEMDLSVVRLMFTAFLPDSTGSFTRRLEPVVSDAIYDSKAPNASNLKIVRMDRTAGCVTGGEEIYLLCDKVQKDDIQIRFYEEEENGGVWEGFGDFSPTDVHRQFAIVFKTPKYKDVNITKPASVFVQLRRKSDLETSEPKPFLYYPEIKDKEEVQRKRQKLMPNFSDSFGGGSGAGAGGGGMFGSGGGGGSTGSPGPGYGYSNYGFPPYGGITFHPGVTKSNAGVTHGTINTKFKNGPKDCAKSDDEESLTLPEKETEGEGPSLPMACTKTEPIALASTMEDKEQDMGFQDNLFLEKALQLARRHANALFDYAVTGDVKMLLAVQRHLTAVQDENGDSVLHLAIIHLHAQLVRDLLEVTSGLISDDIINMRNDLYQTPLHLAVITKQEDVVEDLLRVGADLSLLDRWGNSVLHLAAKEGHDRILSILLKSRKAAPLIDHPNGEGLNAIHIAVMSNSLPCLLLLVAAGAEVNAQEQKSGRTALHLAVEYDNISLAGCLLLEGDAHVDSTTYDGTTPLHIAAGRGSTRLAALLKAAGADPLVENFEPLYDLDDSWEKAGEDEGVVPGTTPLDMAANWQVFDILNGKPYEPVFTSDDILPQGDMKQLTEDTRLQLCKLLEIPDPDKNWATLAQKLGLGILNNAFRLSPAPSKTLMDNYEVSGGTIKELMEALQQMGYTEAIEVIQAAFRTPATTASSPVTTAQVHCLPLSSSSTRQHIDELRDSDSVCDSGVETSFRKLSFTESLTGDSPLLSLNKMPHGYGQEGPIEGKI
Method in brief: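 RAW 264.7 cells (1 × 10^6) seeded in six-well plates, with LPS and compound added together for 1 h. Nuclear extracts prepared and binding of NF-κB p50 to a biotinylated consensus sequence read as relative light units.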

RAW264.7 [22] = experiment: Reduction of TNFalpha mRNA expression in LPS-stimulated mouse RAW264.7 cells by RT-PCR analysis; type: functional, cell-based; method in brief: as §1
RAW264.7 [23] = experiment: Inhibition of LPS-induced NO production in mouse RAW264.7 cells assessed as reduction in nitrite level after 24 hrs by Griess reagent method in presence of TLR4 agonist Kdo2

Transcription factor p65 (Mus musculus), sequence (Q04207 whole entry): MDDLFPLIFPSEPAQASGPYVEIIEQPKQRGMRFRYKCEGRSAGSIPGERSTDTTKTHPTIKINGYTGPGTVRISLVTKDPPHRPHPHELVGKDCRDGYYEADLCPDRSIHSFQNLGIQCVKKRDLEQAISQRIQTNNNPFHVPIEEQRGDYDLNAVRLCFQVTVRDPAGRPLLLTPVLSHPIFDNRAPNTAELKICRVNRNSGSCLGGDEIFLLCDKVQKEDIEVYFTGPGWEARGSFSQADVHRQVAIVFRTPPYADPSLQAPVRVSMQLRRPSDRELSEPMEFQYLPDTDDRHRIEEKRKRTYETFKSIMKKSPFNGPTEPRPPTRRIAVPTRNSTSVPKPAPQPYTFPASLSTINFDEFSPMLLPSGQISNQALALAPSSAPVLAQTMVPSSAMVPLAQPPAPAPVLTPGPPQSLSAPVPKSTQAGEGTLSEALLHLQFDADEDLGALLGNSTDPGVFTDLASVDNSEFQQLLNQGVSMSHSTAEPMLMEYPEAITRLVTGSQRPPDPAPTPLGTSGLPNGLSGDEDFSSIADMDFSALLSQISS

## CC(=N)NCc1cccc(CN)c1
[1]
  inhibition: > 70%

## O=C(O)c1cc(O)c(O)c(O)c1 [GALLIC ACID]
RAW264.7 [2]
  IC50: 632 µM

## COC(=O)[C@@H](N)CCCNC(=N)N[N+](=O)[O-]
[3]
  inhibition: > 70%

## O=C(O[C@H]1[C@@H]2OC(=O)c3cc(O)c(O)c(O)c3-c3c4cc(c(O)c3O)Oc3c(cc(O)c(O)c3O)C(=O)O[C@H]3C(O)O[C@@H]5COC(=O)c6cc(O)c(O)c(O)c6-c6c(cc(c(O)c6O)Oc6c(cc(O)c(O)c6O)C(=O)O[C@H]1C(O)O[C@@H]2COC4=O)C(=O)O[C@H]5[C@@H]3OC(=O)c1cc(O)c(O)c(O)c1)c1cc(O)c(O)c(O)c1 (stereo not given in full) [OENOTHEIN B]
RAW264.7 [4]
  Activity: Active
RAW264.7 [5]
  Activity: Active
RAW264.7 [6]
  Activity: Non-toxic
RAW264.7 [7]
  Activity: Dose-dependent effect
RAW264.7 [8]
  Activity: Dose-dependent effect
RAW264.7 [9]
  inhibition: Dose-dependent effect
RAW264.7 [10]
  inhibition: inactive
RAW264.7 [11]
  inhibition: Dose-dependent effect
RAW264.7 [12]
  inhibition: Dose-dependent effect
RAW264.7 [13]
  Activity: Non-toxic
RAW264.7 [14]
  Activity: Non-toxic
RAW264.7 [15]
  Activity: Non-toxic
[16]
  inhibition: inactive
RAW264.7 [17]
  inhibition at 60 µg/mL: 87.9%
RAW264.7 [18]
  inhibition at 30 µg/mL: 64.6%
RAW264.7 [19]
  inhibition at 20 µg/mL: 34.8%
RAW264.7 [2]
  inhibition: Dose-dependent effect
  IC50: 17.7 µM
[20]
  inhibition: Dose-dependent effect
[21]
  inhibition: Active
RAW264.7 [22]
  Activity: Active
RAW264.7 [23]
  inhibition: Dose-dependent effect
